In paper PMC2647857 (Journal of the American Chemical Society, 2009):
Where a chain is given by its changes, count along the chain named. Numbers in names are those of the source. Where two headings read alike, the source gives them in different places.

B1: NP4: recombinant wild-type nitrophorin 4 of Rhodnius prolixus, native A1 as first residue (protein, UniProt Q94734 22-205, looked up)
Nitrophorin-4: ACTKNAIAQTGFNKDKYFNGDVWYVTDYLDLEPDDVPKRYCAALAAGTASGKLKEALYHYDPKTQDTFYDVSELQVESLGKYTANFKKVDKNGNVKVAVTAGNYYTFTVMYADDSSALIHTCLHKGNKDLGDLYAVLNRNKDAAAGDKVKSAVSAATLEFSKFISTKENNCAYDNDSLKSLLTK
B2: NP4-E55Q: site-directed mutant of NP4, buried E55 replaced by Gln (protein, UniProt Q94734 22-205, looked up, variant E55Q)
Nitrophorin-4: B1 Nitrophorin-4 with E55Q
B3: NP4-D30A: site-directed mutant of NP4, D30 replaced by Ala (protein, UniProt Q94734 22-205, looked up, variant D30A)
Nitrophorin-4: B1 Nitrophorin-4 with D30A
B4: NP1: recombinant wild-type nitrophorin 1 of Rhodnius prolixus, NO-carrying heme protein, with M0 present (protein, UniProt Q26239 24-207, looked up)
Nitrophorin-1: KCTKNALAQTGFNKDKYFNGDVWYVTDYLDLEPDDVPKRYCAALAAGTASGKLKEALYHYDPKTQDTFYDVSELQEESPGKYTANFKKVEKNGNVKVDVTSGNYYTFTVMYADDSSALIHTCLHKGNKDLGDLYAVLNRNKDTNAGDKVKGAVTAASLKFSDFISTKDNKCEYDNVSLKSLLTK
modifications: N-terminal Met0 retained

Key:
[1] = ligand-free, cited from earlier work
[2] = read-out: Kd for NO dissociation, Fe(III), cited from earlier work
[3] = NO bound, cited from earlier work
[4] = Spectroelectrochemical midpoint potential of the NO complex; assay type: physicochemical, Rhodnius prolixus; conditions: NO bound
Method in brief: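 Spectroelectrochemistry of ~0.05 mM E. coli-expressed protein in 0.1 M sodium phosphate or acetate at pH 5.5, 6.5 and 7.5, 27 ± 1 °C. SNAP supplied NO at a level fully complexing both oxidation states. Ag/AgCl reference ([…] mV vs SHE). Absorbance versus applied potential fit to Nernst equation; pH dependence and mutant−standard differences derived.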

[5] = Imidazole binding constant to Fe; design: species or system Rhodnius prolixus; conditions: pH 5.5
[6] = Spectroelectrochemical midpoint potential, ligand-free; assay type: physicochemical, Rhodnius prolixus; conditions: ligand-free
[7] = NO binding constant to Fe; design: species or system Rhodnius prolixus; conditions: pH 7.5

Molecule | Em ([1]; pH 5.5, 27 °C ref 15) | Em ([1]; pH 7.5, 27 °C ref 15) | Kd ([2]; pH 5.5 ref 19) | Kd ([2]; pH 7.5 ref 19) | Em,NO ([3]; pH 5.5, 27 °C ref 15) | Em,NO ([4]; pH 6.5, 27 °C) | Em,NO ([4]; pH 7.5, 27 °C) | increase of imidazole binding constant compared to wild-type [5] | ΔEm = Em(mutant)−Em(standard) ([6]; pH 5.5) | Em ([6]; pH 5.5, 27 °C) | ΔEm = Em(mutant)−Em(standard) ([6]; pH 7.5) | Em ([6]; pH 7.5, 27 °C) | ΔpHΔ(Em,NO) = ΔEm,NO(pH7.5) − ΔEm,NO(pH5.5) [4] | ΔEm,NO = Em(mutant)−Em(standard) ([4]; pH 5.5) | Em,NO ([4]; pH 5.5, 27 °C) | ΔEm,NO = Em(mutant)−Em(standard) ([4]; pH 6.5) | ΔEm,NO = Em(mutant)−Em(standard) ([4]; pH 7.5) | NO formation constant Kf, Fe(III) form ([7]; listed as M0-containing NP1) | Kd ([7]; read-out: NO dissociation constant Kd, Fe(III) form) | Em,NO ([3]; pH 7.5, 27 °C ref 15)
B1 | −259±2 mV vs. SHE | −278±4 mV vs. SHE | 50 nM | 120 nM | 94±5 mV vs. SHE | 44±2 mV vs. SHE | 59±2 mV vs. SHE | – | – | – | – | – | – | – | – | – | – | – | – | –
B2 | – | – | – | – | – | 67±2 mV vs. SHE | 126±2 mV vs. SHE | 1 log unit | 68±3 mV | −191±3 mV vs. SHE | 82±4 mV | −196±2 mV vs. SHE | 73±6 mV | −6±5 mV | 88±1 mV vs. SHE | 23±3 mV | 67±2 mV | – | – | –
B3 | – | – | – | – | – | 163±4 mV vs. SHE | – | – | 46±2 mV | −213±1 mV vs. SHE | 62±4 mV | −216±2 mV vs. SHE | 53±6 mV | 87±5 mV | 181±2 mV vs. SHE | 119±5 mV | 139±2 mV | – | – | –
B4 | −274±2 mV vs. SHE | −303±4 mV vs. SHE | – | – | 154±5 mV vs. SHE | 118±3 mV vs. SHE | – | – | – | – | – | – | – | – | – | – | – | 1e+06 M⁻¹ | 1000 nM | 127±4 mV vs. SHE
